# In ChEMBL document CHEMBL3351225, “Design, synthesis, and structure-activity and structure-pharmacokinetic relationship studies of novel [6,6,5] tricyclic fused oxazolidinones leading to the discovery of a potent, selective, and orally bioavailable FXa inhibitor” (J Med Chem, 2014):
# Key:
# V79 = assay: Toxicity in Chinese hamster V79 cells by micronucleus Assay; type: cell-based, Cricetulus griseus
# Rattus norvegicus [1] = assay: Toxicity in rat assessed as induction of food intake changes at 100 mg/kg, po dosed once daily for 2 weeks; type: organism-based; set-up: dose 100 mg/kg, route oral; settings: in vivo, 336 h
# Outline: (§1)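 Subacute toxicity in rats: oral dosing once daily for 2 weeks at 50 mg/kg (medium) or 100 mg/kg (high). Behavior, body weight, food intake, organ coefficients and survival rate were monitored.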
# Rattus norvegicus [2] = assay: Toxicity in rat assessed as induction of body weight changes at 50 mg/kg, po dosed once daily for 2 weeks; type: organism-based; set-up: dose 50 mg/kg, route oral; settings: in vivo, 336 h; outline: as §1
# Cytochrome P450 2C9 = Cytochrome P450 2C9 (Homo sapiens, UniProt P11712); assay: Inhibition of CYP2C9 (unknown origin); type: ADME
# [3] = Volume of distribution at steady state in Beagle dog at 0.5 mg/kg, iv; type: ADME, organism-based, Canis lupus familiaris; set-up: dose 0.5 mg/kg, route intravenous; settings: in vivo, read-out: Vdss
# Outline: (§2)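 Male dogs, three per group. Dosed orally at 1 mg/kg or by intravenous infusion at 0.5 mg/kg. Vehicle was 5% DMSO + 5% Tween-80 in 90% saline, or 10% DMSO + 10% Tween-80 + 80% PEG400 for the reference drug. Foreleg blood samples were quantified by LC-MS. Parameters came from noncompartmental analysis of mean plasma concentrations.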
# Coagulation factor X = Coagulation factor X (Homo sapiens, UniProt P00742); assay: Inhibition of human factor 10a using N-Z-D-Arg-Gly-Arg-pNA, S-2765 chromogenic substrate
# [4] = Tmax in Beagle dog at 1 mg/kg, po; type: ADME, organism-based, Canis lupus familiaris; set-up: dose 1 mg/kg, route oral; settings: in vivo; outline: as §2
# Prothrombin = Prothrombin (Homo sapiens, UniProt P00734); assay: Inhibition of human factor 2a using L-pyro-Glu-Pro-ArgpNA, S-2366 chromogenic substrate
# Outline: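 Human enzyme and inhibitor were premixed and preincubated, then the chromogenic substrate was added. Substrate levels: 300 μM S-2765 (FXa, trypsin); 200 μM S-2366 (FIIa); 2 mM S-2366 (FVIIa, FXIa). pNA release was monitored continuously at 405 nm for 20 min at 37 °C. IC50 was obtained by nonlinear regression.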
# [5] = Plasma clearance in Beagle dog at 0.5 mg/kg, iv; type: ADME, organism-based, Canis lupus familiaris; set-up: dose 0.5 mg/kg, route intravenous; outline: as §2
# Rattus norvegicus [6] = assay: Toxicity in rat assessed as induction of behavioral changes at 50 mg/kg, po dosed once daily for 2 weeks; type: organism-based; set-up: dose 50 mg/kg, route oral; settings: in vivo, 336 h; outline: as §1
# Cytochrome P450 3A4 = Cytochrome P450 3A4 (Homo sapiens, UniProt P08684); assay: Inhibition of CYP3A4 (unknown origin); type: ADME
# Coagulation factor IX = Coagulation factor IX (Homo sapiens, UniProt P00740); assay: Inhibition of human factor 9a using CH3SO2-(D)CHG Gly-Arg-pNA, Biophen-CS51 chromogenic substrate
# Salmonella typhimurium = assay: Genotoxicity in Salmonella typhimurium by Ames test; type: toxicity, organism-based; settings: salmonella enterica subsp. enterica serovar typhimurium
# Rattus norvegicus [7] = assay: Toxicity in rat assessed as induction of behavioral changes at 100 mg/kg, po dosed once daily for 2 weeks; type: organism-based; set-up: dose 100 mg/kg, route oral; settings: in vivo, 336 h; outline: as §1
# [8] = Oral bioavailability in Sprague-Dawley rat at 10 mg/kg; type: ADME, organism-based; settings: in vivo
# Outline: (§3)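 Male Sprague-Dawley rats, 200−220 g, four per group. Vehicle was 5% DMSO + 5% Tween-80 in 90% saline. The reference drug was given in 10% DMSO + 10% Tween-80 + 80% PEG400 (40% solution in saline). Serial retrobulbar vein samples were quantified by LC-MS. Parameters came from noncompartmental analysis of mean plasma concentrations.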
# Cytochrome P450 2D6 = Cytochrome P450 2D6 (Homo sapiens, UniProt P10635); assay: Inhibition of CYP2D6 (unknown origin); type: ADME
# Rattus norvegicus [9] = assay: Toxicity in rat assessed as induction of organ coefficients changes at 50 mg/kg, po dosed once daily for 2 weeks; type: organism-based; set-up: dose 50 mg/kg, route oral; settings: in vivo, 336 h; outline: as §1
# Rattus norvegicus [10] = assay: Induction of tail bleeding in rat assessed as prolongation of bleeding time dosed orally 60 mins before surgery; type: organism-based; settings: in vivo, po, 1 h
# Outline: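 Anesthetized rats were dosed orally with compound suspended in 0.5% CMC-Na, or vehicle, 60 min before the tail was transected 4 mm from the tip. The tail was immersed vertically in saline at 37 °C. Bleeding time was taken as the point when flow ceased for >30 s, with a 30 min maximum.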
# Rattus norvegicus [11] = assay: Toxicity in rat assessed as survival rate changes at 50 mg/kg, po dosed once daily for 2 weeks; type: organism-based; set-up: dose 50 mg/kg, route oral; settings: in vivo, 336 h; outline: as §1
# Cytochrome P450 2C19 = Cytochrome P450 2C19 (Homo sapiens, UniProt P33261); assay: Inhibition of CYP2C19 (unknown origin); type: ADME
# Rattus norvegicus [12] = assay: Toxicity in rat assessed as survival rate changes at 100 mg/kg, po dosed once daily for 2 weeks; type: organism-based; set-up: dose 100 mg/kg, route oral; settings: in vivo, 336 h; outline: as §1
# [13] = AUC (0 to infinity) in Sprague-Dawley rat at 10 mg/kg, po; type: ADME, organism-based; set-up: time infinity, dose 10 mg/kg, route oral; settings: plasma; outline: as §3
# [14] = Oral bioavailability in Beagle dog at 1 mg/kg; type: ADME, organism-based, Canis lupus familiaris; settings: in vivo; outline: as §2
# Rattus norvegicus [15] = assay: Toxicity in rat assessed as induction of organ coefficients changes at 100 mg/kg, po dosed once daily for 2 weeks; type: organism-based; set-up: dose 100 mg/kg, route oral; settings: in vivo, 336 h; outline: as §1
# Cytochrome P450 2C19, sequence (P33261 whole entry): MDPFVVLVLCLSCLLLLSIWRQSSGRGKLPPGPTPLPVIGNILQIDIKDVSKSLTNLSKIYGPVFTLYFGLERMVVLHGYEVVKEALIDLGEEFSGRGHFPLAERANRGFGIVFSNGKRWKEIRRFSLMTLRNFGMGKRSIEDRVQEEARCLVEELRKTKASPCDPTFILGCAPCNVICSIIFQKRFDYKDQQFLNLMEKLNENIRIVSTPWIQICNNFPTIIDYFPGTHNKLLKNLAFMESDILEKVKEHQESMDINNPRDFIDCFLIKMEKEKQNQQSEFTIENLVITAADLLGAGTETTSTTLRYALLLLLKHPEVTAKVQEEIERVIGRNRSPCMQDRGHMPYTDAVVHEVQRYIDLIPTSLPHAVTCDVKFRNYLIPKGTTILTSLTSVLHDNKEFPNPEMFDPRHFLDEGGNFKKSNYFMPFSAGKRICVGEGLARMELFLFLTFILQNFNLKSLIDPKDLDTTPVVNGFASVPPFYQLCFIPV
# Cytochrome P450 3A4, sequence (P08684 whole entry): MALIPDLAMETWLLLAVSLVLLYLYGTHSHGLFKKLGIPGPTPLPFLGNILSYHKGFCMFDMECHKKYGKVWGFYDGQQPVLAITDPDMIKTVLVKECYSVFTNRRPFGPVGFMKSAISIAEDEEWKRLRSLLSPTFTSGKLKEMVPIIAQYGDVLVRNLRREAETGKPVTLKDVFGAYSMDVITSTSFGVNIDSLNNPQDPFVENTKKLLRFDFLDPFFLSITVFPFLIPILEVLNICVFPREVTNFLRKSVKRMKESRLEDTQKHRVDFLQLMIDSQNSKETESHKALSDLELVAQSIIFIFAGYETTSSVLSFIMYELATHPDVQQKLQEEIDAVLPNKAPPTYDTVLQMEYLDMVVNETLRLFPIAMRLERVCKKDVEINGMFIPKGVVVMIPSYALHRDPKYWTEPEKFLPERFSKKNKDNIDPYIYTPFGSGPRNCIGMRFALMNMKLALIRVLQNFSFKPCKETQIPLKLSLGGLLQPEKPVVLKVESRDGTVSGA
# Coagulation factor IX, sequence (P00740 47-191 limits assumed): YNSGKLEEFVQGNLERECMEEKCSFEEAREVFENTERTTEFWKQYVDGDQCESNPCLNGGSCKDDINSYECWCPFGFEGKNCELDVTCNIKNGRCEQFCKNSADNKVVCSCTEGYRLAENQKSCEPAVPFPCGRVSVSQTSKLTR
# Coagulation factor IX, sequence (P00740 227-461 limits assumed): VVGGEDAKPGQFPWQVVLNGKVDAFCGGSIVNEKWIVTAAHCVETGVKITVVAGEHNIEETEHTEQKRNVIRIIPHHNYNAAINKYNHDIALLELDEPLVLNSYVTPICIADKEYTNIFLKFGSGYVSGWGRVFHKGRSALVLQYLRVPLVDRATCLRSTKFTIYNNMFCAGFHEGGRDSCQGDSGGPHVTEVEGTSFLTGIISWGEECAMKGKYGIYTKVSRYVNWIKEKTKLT
# Cytochrome P450 2D6, sequence (P10635 whole entry): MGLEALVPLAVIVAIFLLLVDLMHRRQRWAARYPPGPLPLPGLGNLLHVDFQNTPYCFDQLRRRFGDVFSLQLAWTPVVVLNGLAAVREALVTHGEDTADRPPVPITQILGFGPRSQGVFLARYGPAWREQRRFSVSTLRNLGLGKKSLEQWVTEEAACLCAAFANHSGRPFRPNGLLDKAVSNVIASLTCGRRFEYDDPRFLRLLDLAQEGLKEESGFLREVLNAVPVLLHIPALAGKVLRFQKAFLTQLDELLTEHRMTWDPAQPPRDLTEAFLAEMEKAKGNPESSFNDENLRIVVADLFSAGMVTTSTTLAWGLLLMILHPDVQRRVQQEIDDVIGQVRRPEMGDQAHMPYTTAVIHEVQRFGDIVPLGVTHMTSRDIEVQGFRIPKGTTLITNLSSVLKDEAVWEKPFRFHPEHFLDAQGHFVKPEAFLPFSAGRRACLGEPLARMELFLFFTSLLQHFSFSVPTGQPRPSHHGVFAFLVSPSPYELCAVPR
# Coagulation factor X, sequence (P00742 41-179 limits assumed): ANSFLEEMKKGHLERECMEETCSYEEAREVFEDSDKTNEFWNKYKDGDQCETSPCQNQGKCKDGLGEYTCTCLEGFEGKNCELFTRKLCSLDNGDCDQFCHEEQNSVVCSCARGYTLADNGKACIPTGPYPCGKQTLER
# Coagulation factor X, sequence (P00742 235-488 limits assumed): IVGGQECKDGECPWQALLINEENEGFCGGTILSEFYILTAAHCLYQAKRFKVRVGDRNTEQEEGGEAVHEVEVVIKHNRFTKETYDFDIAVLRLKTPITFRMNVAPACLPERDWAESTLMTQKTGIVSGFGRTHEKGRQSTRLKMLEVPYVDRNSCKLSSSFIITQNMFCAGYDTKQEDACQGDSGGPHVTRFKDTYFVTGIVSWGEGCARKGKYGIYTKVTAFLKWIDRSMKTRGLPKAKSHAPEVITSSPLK
# Cytochrome P450 2C9, sequence (P11712 whole entry): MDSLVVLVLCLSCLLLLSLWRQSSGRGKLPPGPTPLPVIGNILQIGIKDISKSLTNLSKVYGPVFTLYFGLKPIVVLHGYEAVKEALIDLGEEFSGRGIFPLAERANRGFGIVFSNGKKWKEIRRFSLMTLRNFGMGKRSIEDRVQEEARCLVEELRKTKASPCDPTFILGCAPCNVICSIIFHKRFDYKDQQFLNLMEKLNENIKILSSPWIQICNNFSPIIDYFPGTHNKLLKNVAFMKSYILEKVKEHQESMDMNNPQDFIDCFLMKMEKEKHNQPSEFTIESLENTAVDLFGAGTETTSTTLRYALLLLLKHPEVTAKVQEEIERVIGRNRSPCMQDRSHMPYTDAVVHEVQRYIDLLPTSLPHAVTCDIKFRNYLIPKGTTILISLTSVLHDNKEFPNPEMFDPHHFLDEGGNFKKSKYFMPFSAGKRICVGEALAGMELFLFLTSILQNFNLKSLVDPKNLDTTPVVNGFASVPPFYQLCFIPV
smiles,measurement,setting,value
O=C(NC[C@@H]1OC(=O)N2c3ccc(N4CCOCC4=O)cc3OC[C@@H]12)c1ccc(Cl)s1,Activity,V79,Non-toxic
same,Activity,Rattus norvegicus [1],Non-toxic
same,Activity,Rattus norvegicus [2],Non-toxic
same,IC50,Cytochrome P450 2C9,43.2 µM
same,Vd,[3],1.7 L/kg
same,IC50,Coagulation factor X,0.00341 µM
same,Tmax,[4],30 min
same,IC50,Prothrombin,> 100 µM
same,clearance,[5],6.67 mL/min/kg
same,Activity,Rattus norvegicus [6],Non-toxic
same,IC50,Cytochrome P450 3A4,85.1 µM
same,IC50,Coagulation factor IX,> 100 µM
same,Activity,Salmonella typhimurium,Non-toxic
same,Activity,Rattus norvegicus [7],Non-toxic
same,bioavailability,[8],63.7%
same,IC50,Cytochrome P450 2D6,> 200 µM
same,Activity,Rattus norvegicus [9],Non-toxic
same,Activity,Rattus norvegicus [10],Dose-dependent effect
same,Activity,Rattus norvegicus [11],Non-toxic
same,IC50,Cytochrome P450 2C19,> 200 µM
same,Activity,Rattus norvegicus [12],Non-toxic
same,AUC(0-inf),[13],33000 ng·h/mL
same,bioavailability,[14],92%
same,Activity,Rattus norvegicus [15],Non-toxic
